This excerpt belongs to a sample that is enriched for hits.
Biofilm kill mix = mixtures killing C. albicans biofilm; 120,000 tested, 0.02% active; C. albicans biofilm persisters + clotrimazole, fluorescence viability; primary screen in compound mixtures of four per well; inhibition, % at 7.6 µM;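 active = inhibition above 30.3% in the primary screen of four-compound pools, then above 30% when the compound was retested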;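 note: compounds exposed to preformed 24 h biofilms for 48 h; 0% = untreated biofilm control and 100% = clotrimazole plus chlorhexidine kill blank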
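Incubation: 24 h biofilm formation, then 48 h compound exposure, 37 °C | Material: C. albicans biofilms | Buffer or medium: RPMI/MOPS medium, pH 7.0 | Measured by: 2-h Alamar Blue fluorescence, 535/590 nm excitation/emission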
ROMK primary = modulators of human ROMK potassium channel. B-score at 10 µM. Tet-inducible ROMK, thallium flux fluorescence; actives lie on both sides. P48048. 130,000 tested, 2% active;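 active = signal ratio slope over the read window, or its plate-corrected B-score, at least 3 SD from the plate mean, either direction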;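 note: B-score of the F/F0 ratio slope over 7 to 12 s after thallium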
Target sequence (P48048 whole entry, looked up): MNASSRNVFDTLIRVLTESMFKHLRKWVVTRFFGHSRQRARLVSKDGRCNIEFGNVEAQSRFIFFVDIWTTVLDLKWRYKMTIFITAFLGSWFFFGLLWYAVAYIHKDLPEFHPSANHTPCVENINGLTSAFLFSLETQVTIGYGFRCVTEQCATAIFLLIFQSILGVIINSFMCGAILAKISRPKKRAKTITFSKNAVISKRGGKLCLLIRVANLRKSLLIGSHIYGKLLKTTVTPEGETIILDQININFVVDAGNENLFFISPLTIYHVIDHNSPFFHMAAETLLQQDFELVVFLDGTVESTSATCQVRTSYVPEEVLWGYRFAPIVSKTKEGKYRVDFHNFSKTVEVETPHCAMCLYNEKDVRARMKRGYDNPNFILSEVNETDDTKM
The depositor's hits bear a star; . = no result given.

SMILES	Biofilm kill mix	ROMK primary
O=[N+]([O-])c1ccc(N2CCCCC2)s1	13	-0.057
CCOc1ccc(C2C=C(c3ccccc3)Nc3ncnn32)cc1 (stereo unspecified)	.	-2.7*
O=C(N/N=C/C(Br)=C\c1ccccc1)c1cccs1	24	.
CCCOC(=O)c1c(N)sc(C(=O)OCC)c1C	15	0.61
COC(=O)C1=NN(C(=O)c2cccc(Cl)c2)C(O)(C(C)(C)C)C1 (stereo unspecified)	5	2.6*
O=C(CCS(=O)(=O)Cc1ccccc1F)N1CCc2ccccc2C1	.	9.5e-05
O=C(Sc1cccc2cccnc12)c1ccc(F)cc1	5	8.7*
O=C(/C(=C\c1ccccc1)c1nc2ccccc2[nH]1)c1ccc(Cl)cc1	19	.
CC1(C)Oc2ccc(C(=O)N3CCc4ccccc43)cc2N(CC(=O)N2CCCC2)C1=O	.	3.8*
CCOC(=O)c1ccc(-c2ccc(C3Nc4ccccc4C(=O)N3O)o2)cc1 (stereo unspecified)	17	-3.8*
O=C(Nc1ccccc1)Nc1cccc(-c2cn3cccnc3n2)c1	14	.
O=C(N=c1ccn(-c2nc3ccccc3nc2NS(=O)(=O)c2ccc(Cl)cc2)cc1)c1cccs1	8	.
O=C(c1ccc2[nH]c3c(c2c1)CCCC3)N1CCN(c2ccc(F)cc2)CC1	17	.
O=C(c1ccc(CSc2nc3ccncc3[nH]2)cc1)N1CCN(c2cccc(Cl)c2)CC1	2	-3.5*
O=C(/C=C/c1ccc(O)c(O)c1)O[C@H](Cc1ccc(O)c(O)c1)C(=O)O	15	.
O=C1c2ccccc2C(=O)c2c1cccc2N1CCCC1	-13	0.71
CCn1nc([N+](=O)[O-])c(C(C#N)c2nc3cc(C(F)(F)F)ccc3s2)c(Cl)c1=O (stereo unspecified)	.	-5*
CCOC(=O)c1nc2sc(C)c(C)c2c(=O)[nH]1	.	-0.51
Cc1cc(=O)[nH]c(SCc2nnc(-c3ccccc3)o2)n1	.	1.5
CCOC(=O)c1c(NC(=S)NCC2CCCO2)sc(C)c1C (stereo unspecified)	-5	3.5*
O=C(NNC(=S)Nc1ccc(Cl)c(Cl)c1)c1cccc([N+](=O)[O-])c1	22	3*
CCc1nc(SCC(=O)N2CCN(c3ccccc3)CC2)c2c(=O)n(C)c(=O)n(C)c2n1	10	.
CC(C)CNC(=O)[C@H](Cc1ccccc1)NC(=O)c1ccco1	.	3.2*
COC(=O)c1cccnc1-n1c(=O)c2cccnc2n(Cc2cccc([N+](=O)[O-])c2)c1=O	15	0.43
Cc1ccccc1OCc1nc2ccccc2c(=O)n1/N=C/c1cn[nH]c1-c1ccc(Br)cc1	12	.
SMILES	Biofilm kill mix	ROMK primary
CC1Cc2ccccc2N1C(=S)NC(=O)c1ccc(Cl)cc1Cl (stereo unspecified)	19	7.8*
O=C1NC(=S)S/C1=C\c1ccc(SCc2ccccc2)o1	17	1.2
C=CCON1C(=O)C(=O)N(OCC=C)[C@H]2CCCC[C@H]21	21	.
NC(=O)c1cc(-c2ccncc2)nc2ccc(Cl)cc12	-1	-0.36
COC(=O)CCN(C(=O)c1ccc(N2CCCC2)c([N+](=O)[O-])c1)c1ccccn1	15	-0.63
CC(C)(C)c1ccc(C(=O)NC(=S)NNC(=O)c2cccs2)cc1	21	9.1*
Cc1[nH][nH]c(=O)c1C(c1ccc([N+](=O)[O-])cc1)c1c(C)[nH][nH]c1=O	1	.
N#CCSc1nc2ccccc2c(=O)n1C1CCCCC1	17	-0.015
CCOCCCNC(=O)CN1C(=O)/C(=C\c2ccc(C)cc2)Sc2ccccc21	13	-1.7
O=C(CSc1nnnn1C1CCCCC1)Nc1ccccc1F	4	-1.6
COCCn1c(SCC(=O)N2CCc3ccccc32)nc2c(c1=O)SC(C)C2 (stereo unspecified)	11	.
CC1(C)CC(=O)/C(=C(\O)Cc2ccccc2)C(=NCCCCCC(=O)O)C1	10	.
Cc1ccc(CNC(=O)c2ccccc2-n2cnnn2)cc1	14	.
O=S(=O)(Cc1ccc(Cl)cc1)N1CCN(Cc2ccc3c(c2)OCO3)CC1	21	.
C=C(C)CCOC(=O)C(CC(=O)O)NCc1ccco1 (stereo unspecified)	22	.
CC(C)(C)NC(=O)NC(=O)COC(=O)CNC(=O)c1cccc(F)c1	.	-0.72
COc1ccc(C(=O)/C(=C\N(C)C)n2nc(C)cc2C)cc1	6	-0.49
Cn1cccc1/C=C1\SC(=Nc2ccccc2)NC1=O	15	.
CC1=NN(c2ccccc2)C(=O)/C1=C\c1c(C)[nH]n(-c2ccccc2)c1=O	.	-3.6*
O=C(O)c1cc(C(=O)O)cc(-c2ccc(/C=c3/sc4nc5ccccc5n4c3=O)o2)c1	2	-1.2
Cc1ccc(-c2noc(CN(C(=O)CCCCCN3C(=O)c4ccccc4C3=O)C(C)C)n2)cc1	.	-3.6
CSC(=S)N/N=C/c1ccccc1	7	6.2*
CN=C1CC(SC)=C1c1ccc(C)cc1	1	-2.9*
O=[N+]([O-])c1ccc(O)c2ncccc12	32*	.
COC(=O)c1c(NC(=O)CCC(=O)O)sc(Cc2ccccc2)c1C	24	1.5
SMILES	Biofilm kill mix	ROMK primary
COc1cccc(/C=N/n2cnc3ccccc32)c1OC	.	1.1
O=C(NC1CCCCC1)C(c1ccccc1)N(Cc1ccc2c(c1)OCO2)C(=O)c1cnsn1 (stereo unspecified)	0	-2.4*
Fc1ccc(C2=CC(c3ccc(Br)o3)n3ncnc3N2)cc1 (stereo unspecified)	9	-3.4*
Cc1ccc(C)c(NC(=S)NCCc2c[nH]c3ccccc23)c1	11	.
CCCNS(=O)(=O)c1ccc(OCC(=O)Nc2ccc3c(c2)OCO3)cc1	21	0.61
CC(C)(C)N1CSC(=S)N(Cc2ccccc2)C1	11	-0.0065
COc1ccc(C(=O)/C(C#N)=N/Nc2ccc([N+](=O)[O-])cc2)cc1	-12	6*
Cc1cc(C)cc(NC(N)=S)c1	15	0.89
COc1ccc(C[C@H]2CN3C(=NC[C@@H]3Cc3ccccc3)N2CCNC(=O)CCC2CCCCC2)cc1	18	.
O=[N+]([O-])c1cc(/C=N/N/C(=N/c2ccccn2)c2ccccn2)ccc1O	-2	-0.56
O=C(Nc1nc(-c2cc(F)ccc2F)cs1)c1ccccn1	7	1.3*
O=C1/C(=C/c2cccnc2)CCc2c1[nH]c1ccccc21	7	.
O=C1c2ccccc2C(=O)N1Cc1nc2ccccc2c(=O)n1CCCn1ccnc1	.	0.89
CCOC(=O)C1CCCN(Cc2c(C(=O)N3CCCCC3)nc3c(C)cccn23)C1 (stereo unspecified)	12	-0.55
CC(C)(C)C(=O)NC(=S)NNC(=O)c1ccncc1	21	-0.41
O=C1CCCc2nc3c(cc21)C(O)Oc1c-3ccc2ccccc12 (stereo unspecified)	17	-0.93
Cc1ccc(NC(=O)COC(=O)Cc2csc(-c3cccc(F)c3)n2)cc1C	17	.
CS(=O)(=O)c1nc(-c2cccs2)cc(C(F)(F)F)n1	.	-4.3*
S=c1[nH]c(-c2ccccc2)cs1	15	2.5*
CC(=O)C1=C(O)C(=O)N(CCC(=O)O)C1c1cccc(F)c1 (stereo unspecified)	.	0.47
N#C/C(=N\Nc1ccc(Cl)cc1)C(=O)c1ccccc1	.	2.8*
O=C1NC(=S)S/C1=C\c1ccc(SCc2ccco2)o1	18	-2.8*
O=S(=O)(c1ccc(Cl)cc1)N1CCN(S(=O)(=O)N2CCCCCC2)CC1	0	-0.73
